Where two headings read alike, the source gives them in different places.
Assays:
OCT1 = target: T1, OCT1 (Homo sapiens, UniProt O15245); assay: OCT1 uptake inhibition in transfected HEK cells; format: in vitro ADME
T1 sequence (O15245 1-554): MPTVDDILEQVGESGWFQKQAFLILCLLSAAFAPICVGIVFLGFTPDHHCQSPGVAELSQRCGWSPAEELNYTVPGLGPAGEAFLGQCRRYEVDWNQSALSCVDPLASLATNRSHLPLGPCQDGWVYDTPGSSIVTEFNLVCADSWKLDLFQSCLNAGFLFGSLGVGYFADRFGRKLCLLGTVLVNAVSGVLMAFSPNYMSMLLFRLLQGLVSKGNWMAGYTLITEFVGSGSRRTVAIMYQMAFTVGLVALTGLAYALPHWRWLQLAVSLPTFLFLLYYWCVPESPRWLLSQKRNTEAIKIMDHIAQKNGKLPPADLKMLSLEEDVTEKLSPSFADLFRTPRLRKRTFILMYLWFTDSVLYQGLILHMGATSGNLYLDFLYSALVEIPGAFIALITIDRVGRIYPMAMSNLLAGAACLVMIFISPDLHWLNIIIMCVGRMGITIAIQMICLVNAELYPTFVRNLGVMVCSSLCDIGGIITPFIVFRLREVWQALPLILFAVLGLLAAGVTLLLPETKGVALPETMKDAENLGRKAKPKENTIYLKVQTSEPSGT
Method in brief: (§1)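 HEK cells overexpressing NTCP, OAT1, OAT3, OATP2B1, OCT1 or OCT2 were incubated with probe substrate. Pairs were estrone 3-sulfate/cyclosporin A (NTCP), PAH/probenecid (OAT1), furosemide/probenecid (OAT3), estrone 3-sulfate/glibenclamide (OATP2B1), 3H-MPP+/decynium 22 (OCT1) and 3H-MPP+/imipramine (OCT2). IC50 was determined with and without test compound, at ≤50 µM for the parent and ≤10 µM for the metabolite.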

CYP2D6 = CYP2D6 (Homo sapiens, UniProt P10635); assay: CYP2D6 inhibition in human liver microsomes; format: in vitro ADME
Chain of CYP2D6 (P10635 whole entry, canonical isoform): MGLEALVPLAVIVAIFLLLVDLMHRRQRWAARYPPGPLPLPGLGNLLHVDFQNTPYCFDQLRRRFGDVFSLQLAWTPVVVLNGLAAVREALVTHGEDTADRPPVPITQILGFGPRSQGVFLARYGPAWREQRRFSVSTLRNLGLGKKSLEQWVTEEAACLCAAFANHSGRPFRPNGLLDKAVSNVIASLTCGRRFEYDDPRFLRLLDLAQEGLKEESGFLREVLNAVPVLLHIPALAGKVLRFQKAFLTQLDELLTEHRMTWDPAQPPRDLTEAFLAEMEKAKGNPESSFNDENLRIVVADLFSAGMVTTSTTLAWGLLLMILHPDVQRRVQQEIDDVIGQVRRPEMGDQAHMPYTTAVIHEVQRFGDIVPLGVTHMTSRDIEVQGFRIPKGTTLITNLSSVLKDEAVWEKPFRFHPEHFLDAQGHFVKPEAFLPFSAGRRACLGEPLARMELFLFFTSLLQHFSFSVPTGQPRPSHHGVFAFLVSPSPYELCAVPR
Method in brief: (§2)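 Pooled human liver microsomes were incubated with standard CYP-selective substrates, with and without test compound at 0.03–100 μM. Standard selective inhibitors for each isoform ran in parallel as positive controls. Read-out was IC50. For CYP3A4 only, time-dependent inhibition was also tested after 30 min preincubation, using midazolam and testosterone as substrates.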

NTCP = NTCP (Homo sapiens, UniProt Q14973); assay: NTCP uptake inhibition in transfected HEK cells; format: in vitro ADME
Chain of NTCP (Q14973 whole entry): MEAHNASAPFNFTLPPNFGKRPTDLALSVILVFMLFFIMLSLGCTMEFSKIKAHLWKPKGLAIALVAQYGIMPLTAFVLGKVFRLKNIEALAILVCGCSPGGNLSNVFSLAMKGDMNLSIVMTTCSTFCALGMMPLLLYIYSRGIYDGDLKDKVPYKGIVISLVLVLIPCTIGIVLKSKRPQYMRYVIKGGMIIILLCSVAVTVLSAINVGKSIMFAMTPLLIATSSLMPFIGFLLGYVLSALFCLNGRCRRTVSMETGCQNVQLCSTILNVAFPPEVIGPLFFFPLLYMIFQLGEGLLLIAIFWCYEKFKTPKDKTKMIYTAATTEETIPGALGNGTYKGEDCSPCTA
Method in brief: as §1

CYP2A6 = target: T2, CYP2A6 (Homo sapiens, UniProt P11509); assay: CYP2A6 inhibition in human liver microsomes; format: in vitro ADME
T2 sequence (P11509 1-494): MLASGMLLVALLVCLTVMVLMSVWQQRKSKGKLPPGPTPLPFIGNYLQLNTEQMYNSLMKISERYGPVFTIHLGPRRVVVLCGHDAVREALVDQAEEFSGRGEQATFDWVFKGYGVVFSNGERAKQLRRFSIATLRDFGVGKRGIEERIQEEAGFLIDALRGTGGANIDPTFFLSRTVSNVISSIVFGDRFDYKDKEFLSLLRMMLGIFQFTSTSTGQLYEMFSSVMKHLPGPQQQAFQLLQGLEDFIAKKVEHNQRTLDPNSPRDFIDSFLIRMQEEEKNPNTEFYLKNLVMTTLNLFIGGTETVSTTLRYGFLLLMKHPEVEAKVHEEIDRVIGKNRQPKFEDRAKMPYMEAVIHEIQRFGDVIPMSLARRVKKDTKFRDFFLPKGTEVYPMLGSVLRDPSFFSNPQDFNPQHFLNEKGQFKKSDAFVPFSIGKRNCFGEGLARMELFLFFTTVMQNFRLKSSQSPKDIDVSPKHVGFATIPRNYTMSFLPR
Method in brief: as §2

OAT1 = OAT1 (Homo sapiens, UniProt Q4U2R8); assay: OAT1 uptake inhibition in transfected HEK cells; format: in vitro ADME
Chain of OAT1 (Q4U2R8 whole entry): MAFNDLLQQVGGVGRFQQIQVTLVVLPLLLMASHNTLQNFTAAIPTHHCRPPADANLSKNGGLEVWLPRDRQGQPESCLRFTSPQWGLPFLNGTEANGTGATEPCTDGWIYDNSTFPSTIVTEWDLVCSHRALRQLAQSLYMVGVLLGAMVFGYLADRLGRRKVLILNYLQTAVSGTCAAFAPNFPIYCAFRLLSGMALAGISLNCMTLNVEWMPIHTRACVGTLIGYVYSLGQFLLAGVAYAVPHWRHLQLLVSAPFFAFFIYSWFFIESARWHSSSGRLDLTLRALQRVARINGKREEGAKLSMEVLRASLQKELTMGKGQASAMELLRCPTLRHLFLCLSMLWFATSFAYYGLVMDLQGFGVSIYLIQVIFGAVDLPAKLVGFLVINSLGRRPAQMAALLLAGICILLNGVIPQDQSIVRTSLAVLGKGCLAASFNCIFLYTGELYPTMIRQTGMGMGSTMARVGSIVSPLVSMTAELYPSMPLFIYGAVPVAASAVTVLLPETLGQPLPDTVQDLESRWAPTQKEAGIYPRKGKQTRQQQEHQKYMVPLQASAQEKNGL
Method in brief: as §1

CYP3A4 = assay: Relative induction score; design: species or system human; conditions: sensitive CYP3A4 substrate midazolam
Method in brief: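 The relative induction score (RIS) method was applied to CYP3A4 induction data from hepatocytes of three donors treated for 3 days. Strong, moderate and weak reference inducers (rifampicin, bosentan, pioglitazone) served as calibrators for estimating clinical DDI risk.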

OCT2 = OCT2 (Homo sapiens, UniProt O15244); assay: OCT2 uptake inhibition in transfected HEK cells; format: in vitro ADME
Chain of OCT2 (O15244 whole entry): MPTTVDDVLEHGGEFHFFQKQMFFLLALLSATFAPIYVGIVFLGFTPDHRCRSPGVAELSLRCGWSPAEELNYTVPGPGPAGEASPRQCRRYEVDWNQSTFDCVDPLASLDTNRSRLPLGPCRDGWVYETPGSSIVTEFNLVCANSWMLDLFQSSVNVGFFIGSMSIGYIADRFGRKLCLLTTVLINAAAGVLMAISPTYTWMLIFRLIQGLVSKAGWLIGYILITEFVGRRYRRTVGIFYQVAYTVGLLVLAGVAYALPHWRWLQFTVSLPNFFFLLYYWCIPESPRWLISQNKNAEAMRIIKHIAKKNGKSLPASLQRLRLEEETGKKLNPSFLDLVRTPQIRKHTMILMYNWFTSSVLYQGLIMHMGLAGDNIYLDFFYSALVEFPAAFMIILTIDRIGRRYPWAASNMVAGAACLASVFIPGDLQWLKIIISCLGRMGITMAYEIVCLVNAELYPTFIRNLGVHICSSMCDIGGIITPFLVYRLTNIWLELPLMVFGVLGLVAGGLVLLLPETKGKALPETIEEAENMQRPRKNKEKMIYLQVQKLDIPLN
Method in brief: as §1

CYP1A2 = target: T3, CYP1A2 (Homo sapiens, UniProt P05177); assay: biochemical; format: in vitro ADME
T3 sequence (P05177 1-516): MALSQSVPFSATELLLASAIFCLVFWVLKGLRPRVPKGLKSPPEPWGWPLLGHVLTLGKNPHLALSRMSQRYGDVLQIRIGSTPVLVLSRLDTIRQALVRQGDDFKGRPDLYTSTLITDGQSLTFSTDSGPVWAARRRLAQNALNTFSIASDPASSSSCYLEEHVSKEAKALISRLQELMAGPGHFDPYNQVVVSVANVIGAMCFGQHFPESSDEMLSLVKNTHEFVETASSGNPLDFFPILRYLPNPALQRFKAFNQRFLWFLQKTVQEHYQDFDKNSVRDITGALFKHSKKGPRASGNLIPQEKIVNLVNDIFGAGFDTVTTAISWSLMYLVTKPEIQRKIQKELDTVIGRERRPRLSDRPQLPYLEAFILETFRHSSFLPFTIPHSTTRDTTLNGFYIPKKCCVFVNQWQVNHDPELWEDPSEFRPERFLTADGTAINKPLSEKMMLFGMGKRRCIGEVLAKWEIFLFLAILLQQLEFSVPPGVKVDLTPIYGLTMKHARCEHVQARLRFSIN

UGT1A1 = target: T4, UGT1A1 (Homo sapiens, UniProt P22309); assay: UGT1A1 inhibition in human liver microsomes; format: in vitro ADME; conditions: read-out: Ki, UGT1A1
T4 sequence (P22309 26-533): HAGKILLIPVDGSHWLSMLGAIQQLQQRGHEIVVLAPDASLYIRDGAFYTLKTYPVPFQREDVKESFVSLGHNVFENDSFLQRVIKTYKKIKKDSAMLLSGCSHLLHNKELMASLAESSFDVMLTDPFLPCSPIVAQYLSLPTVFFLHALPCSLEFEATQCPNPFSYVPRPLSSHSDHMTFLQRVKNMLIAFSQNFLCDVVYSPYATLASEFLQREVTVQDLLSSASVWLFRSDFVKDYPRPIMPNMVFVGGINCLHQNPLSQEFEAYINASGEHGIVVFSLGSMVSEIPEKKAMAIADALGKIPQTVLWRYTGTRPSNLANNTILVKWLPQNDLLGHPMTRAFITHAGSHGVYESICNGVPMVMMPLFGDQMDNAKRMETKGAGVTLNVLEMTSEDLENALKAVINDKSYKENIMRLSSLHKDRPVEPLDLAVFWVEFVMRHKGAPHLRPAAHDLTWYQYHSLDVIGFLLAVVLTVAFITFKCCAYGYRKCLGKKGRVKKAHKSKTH
Method in brief: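 Glucuronidation of UGT-selective substrates was measured in human liver microsomes with and without test compound, using a rank-order approach. Standard inhibitors for each isoform were incubated in parallel as positive controls.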

[1] = cited from earlier work

## CC(O)c1cc(C(=O)N[C@@H](C)Cn2ccc(-c3ccc(C#N)c(Cl)c3)n2)[nH]n1 (some centres unmarked) [Darolutamide, darolutamide]
OCT1
  IC50: > 50 µM
CYP2D6
  IC50: 81.9 µM
NTCP
  IC50: > 50 µM
CYP2A6
  IC50: > 100 µM
OAT1
  IC50: > 50 µM
CYP3A4
  Overall assessment of CYP3A4 induction (RIS method): moderate-to-strong inducers
OCT2
  IC50: > 50 µM
CYP1A2
  IC50: > 100 µM

## CC(=O)c1cc(C(=O)N[C@@H](C)Cn2ccc(-c3ccc(C#N)c(Cl)c3)n2)[nH]n1 [Keto-darolutamide, keto-darolutamide]
OCT1; read-out: IC50, OCT1, HEK cells, substrate 3H-MPP+, reference decynium 22
  IC50: > 10 µM
CYP2D6; read-out: IC50, CYP2D6, human liver microsomes, substrate bufuralol
  IC50: 51.9 µM
CYP2A6; read-out: IC50, CYP2A6, human liver microsomes, substrate coumarin
  IC50: > 100 µM
OAT1; read-out: IC50, OAT1, HEK cells, substrate PAH, reference probenecid
  IC50: > 2 µM
UGT1A1
  Ki: 8.13 µM
[1]
  fraction unbound in human plasma, fold lower compared with darolutamide: ~ 40 fold
CYP3A4
  Overall assessment of CYP3A4 induction (RIS method): weak-to-moderate inducer
OCT2; read-out: IC50, OCT2, HEK cells, substrate 3H-MPP+, reference imipramine
  IC50: > 2 µM
CYP1A2; read-out: IC50, CYP1A2, human liver microsomes, substrate phenacetin
  IC50: > 100 µM

From publication PMC6828636 (European Journal of Drug Metabolism and Pharmacokinetics, 2019)
